Test results taken from ChEMBL document CHEMBL1128341, “(+)-cis-4,5,7a,8,9,10,11,11a-octahydro-7H-10-methylindolo[1,7- bc][2,6]-naphthyridine: a 5-HT2C/2B receptor antagonist with low 5-HT2A receptor affinity” (1995).

Columns and labels:
Rattus norvegicus [1] = assay: Inhibition of ACTH response to MK-212 by the compound (1 mg/Kg) in rats; type: functional
In short: (§1)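 Male Sprague-Dawley rats (200–250 g) received compound (0, 0.1 or 1 mg/kg sc) 20 min before MK-212 sc or solvent. Rats were decapitated 30 min after MK-212, and trunk blood plasma was taken. Rat ACTH was measured by radioimmunoassay (ng/mL), as means ± SEM of eight experiments.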

Rattus norvegicus [2] = assay: Inhibition of ACTH response to MK-212 by the compound (1 mg/Kg) in rats with solvent; type: functional; in short: as §1
Rattus norvegicus [3] = assay: Inhibition of ACTH response to MK-212 by the compound (0.1 mg/Kg) in rats; type: functional; in short: as §1
[4] = biological target: D(2) dopamine receptor (Bos taurus) (UniProt P20288); settings: Striatum
[5] = biological target: Serotonin 3 receptor (5HT3) (Mus musculus) (UniProt Q9JHJ5+P23979); settings: Cortex
[6] = biological target: T1, 5-hydroxytryptamine receptor 2C (Homo sapiens) (UniProt P28335)
T1 sequence (whole entry): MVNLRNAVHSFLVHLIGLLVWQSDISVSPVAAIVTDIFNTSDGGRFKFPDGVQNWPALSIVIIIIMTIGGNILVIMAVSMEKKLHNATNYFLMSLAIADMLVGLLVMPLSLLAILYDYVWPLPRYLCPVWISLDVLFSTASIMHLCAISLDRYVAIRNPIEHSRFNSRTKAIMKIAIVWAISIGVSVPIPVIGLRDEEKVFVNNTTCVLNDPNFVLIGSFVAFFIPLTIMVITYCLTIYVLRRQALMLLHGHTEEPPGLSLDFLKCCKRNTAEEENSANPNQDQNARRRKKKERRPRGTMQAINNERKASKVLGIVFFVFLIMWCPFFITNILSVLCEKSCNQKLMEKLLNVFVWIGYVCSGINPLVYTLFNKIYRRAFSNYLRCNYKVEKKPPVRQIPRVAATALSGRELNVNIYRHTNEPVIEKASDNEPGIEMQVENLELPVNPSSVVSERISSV

[7] = biological target: D(1A) dopamine receptor (Bos taurus) (UniProt Q95136); settings: Striatum
[8] = biological target: 5-hydroxytryptamine receptor 2A (Rattus norvegicus) (UniProt P14842); settings: N1E-115
[9] = biological target: 5-hydroxytryptamine receptor 1B (Rattus norvegicus) (UniProt P28564)
[10] = biological target: T2, 5-hydroxytryptamine receptor 1A (Homo sapiens) (UniProt P08908); settings: Sus scrofa; Frontal cortex; Membrane
T2 sequence (whole entry): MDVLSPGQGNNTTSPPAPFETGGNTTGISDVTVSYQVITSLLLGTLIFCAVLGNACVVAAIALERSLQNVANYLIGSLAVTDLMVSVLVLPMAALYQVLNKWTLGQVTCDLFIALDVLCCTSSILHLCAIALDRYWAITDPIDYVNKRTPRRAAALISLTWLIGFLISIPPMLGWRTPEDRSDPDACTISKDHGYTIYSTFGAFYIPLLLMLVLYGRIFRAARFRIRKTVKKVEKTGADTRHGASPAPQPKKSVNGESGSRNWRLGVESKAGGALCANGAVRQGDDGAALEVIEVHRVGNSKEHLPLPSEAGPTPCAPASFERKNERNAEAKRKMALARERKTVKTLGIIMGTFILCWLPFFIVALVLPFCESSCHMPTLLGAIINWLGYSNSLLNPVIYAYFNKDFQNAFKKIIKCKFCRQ

[11] = biological target: T3, Alpha-2A adrenergic receptor (Bos taurus) (UniProt Q28838)
T3 sequence (whole entry): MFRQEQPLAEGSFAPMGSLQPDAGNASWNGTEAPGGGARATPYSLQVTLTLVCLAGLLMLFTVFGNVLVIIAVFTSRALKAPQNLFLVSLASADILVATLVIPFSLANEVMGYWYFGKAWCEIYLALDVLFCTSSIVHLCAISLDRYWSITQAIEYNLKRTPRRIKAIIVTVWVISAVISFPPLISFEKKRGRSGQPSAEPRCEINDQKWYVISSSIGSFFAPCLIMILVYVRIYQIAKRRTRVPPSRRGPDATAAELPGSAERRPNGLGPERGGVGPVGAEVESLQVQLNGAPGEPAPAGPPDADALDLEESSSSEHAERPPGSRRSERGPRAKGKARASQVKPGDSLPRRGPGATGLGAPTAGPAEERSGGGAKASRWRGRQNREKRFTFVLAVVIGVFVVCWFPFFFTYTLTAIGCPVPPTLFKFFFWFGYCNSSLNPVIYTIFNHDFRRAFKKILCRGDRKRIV

[12] = biological target: T4, Alpha-1A adrenergic receptor (Bos taurus) (UniProt P18130)
T4 sequence (whole entry): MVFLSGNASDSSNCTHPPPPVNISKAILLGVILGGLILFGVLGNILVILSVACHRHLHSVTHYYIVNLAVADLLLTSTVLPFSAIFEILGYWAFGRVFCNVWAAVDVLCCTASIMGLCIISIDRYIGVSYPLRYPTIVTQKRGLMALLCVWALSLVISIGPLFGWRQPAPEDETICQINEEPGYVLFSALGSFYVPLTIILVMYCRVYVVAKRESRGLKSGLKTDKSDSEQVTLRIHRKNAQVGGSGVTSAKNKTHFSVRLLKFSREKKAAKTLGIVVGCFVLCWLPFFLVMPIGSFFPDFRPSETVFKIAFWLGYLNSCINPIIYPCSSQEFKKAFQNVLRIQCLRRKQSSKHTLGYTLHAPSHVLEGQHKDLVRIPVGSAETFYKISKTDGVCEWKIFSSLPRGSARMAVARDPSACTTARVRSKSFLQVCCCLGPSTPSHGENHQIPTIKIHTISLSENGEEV

D(1A) dopamine receptor (Bos taurus), sequence (Q95136 whole entry): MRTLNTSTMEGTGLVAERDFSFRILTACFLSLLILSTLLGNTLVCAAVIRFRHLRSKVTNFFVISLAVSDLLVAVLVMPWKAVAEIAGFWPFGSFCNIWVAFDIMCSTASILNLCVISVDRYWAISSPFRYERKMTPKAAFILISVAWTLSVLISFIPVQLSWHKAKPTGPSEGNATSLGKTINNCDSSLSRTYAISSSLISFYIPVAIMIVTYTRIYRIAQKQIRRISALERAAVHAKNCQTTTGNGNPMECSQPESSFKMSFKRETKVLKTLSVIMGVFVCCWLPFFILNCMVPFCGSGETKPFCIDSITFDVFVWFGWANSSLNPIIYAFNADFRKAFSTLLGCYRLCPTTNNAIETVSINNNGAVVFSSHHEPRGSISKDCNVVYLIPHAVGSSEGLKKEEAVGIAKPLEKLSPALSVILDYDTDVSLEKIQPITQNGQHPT
D(2) dopamine receptor (Bos taurus), sequence (P20288 whole entry): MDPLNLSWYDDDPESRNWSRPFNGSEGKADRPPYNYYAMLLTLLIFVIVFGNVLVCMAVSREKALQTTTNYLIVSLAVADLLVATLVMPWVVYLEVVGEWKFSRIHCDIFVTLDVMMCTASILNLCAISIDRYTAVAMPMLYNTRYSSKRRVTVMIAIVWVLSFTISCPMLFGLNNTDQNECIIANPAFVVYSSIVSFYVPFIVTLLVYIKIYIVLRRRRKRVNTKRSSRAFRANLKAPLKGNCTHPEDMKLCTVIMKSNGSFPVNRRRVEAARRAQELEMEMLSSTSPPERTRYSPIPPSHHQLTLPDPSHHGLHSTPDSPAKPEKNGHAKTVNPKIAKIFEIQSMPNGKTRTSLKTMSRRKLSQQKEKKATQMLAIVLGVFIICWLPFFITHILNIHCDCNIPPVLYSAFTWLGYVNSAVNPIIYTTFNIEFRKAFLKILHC
5-hydroxytryptamine receptor 2A (Rattus norvegicus), sequence (P14842 whole entry): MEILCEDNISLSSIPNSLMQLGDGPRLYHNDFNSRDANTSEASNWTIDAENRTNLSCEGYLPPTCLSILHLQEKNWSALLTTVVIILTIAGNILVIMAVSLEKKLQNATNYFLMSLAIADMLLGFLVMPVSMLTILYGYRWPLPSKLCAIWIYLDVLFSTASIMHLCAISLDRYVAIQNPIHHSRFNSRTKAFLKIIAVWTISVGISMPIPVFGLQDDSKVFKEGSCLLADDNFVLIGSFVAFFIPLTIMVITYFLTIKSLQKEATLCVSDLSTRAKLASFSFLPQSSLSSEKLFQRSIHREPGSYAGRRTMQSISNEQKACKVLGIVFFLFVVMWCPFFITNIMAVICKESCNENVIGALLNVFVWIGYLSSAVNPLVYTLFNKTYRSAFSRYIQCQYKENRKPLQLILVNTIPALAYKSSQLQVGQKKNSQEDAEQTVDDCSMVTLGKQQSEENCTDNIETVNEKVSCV
5-hydroxytryptamine receptor 1B (Rattus norvegicus), sequence (P28564 whole entry): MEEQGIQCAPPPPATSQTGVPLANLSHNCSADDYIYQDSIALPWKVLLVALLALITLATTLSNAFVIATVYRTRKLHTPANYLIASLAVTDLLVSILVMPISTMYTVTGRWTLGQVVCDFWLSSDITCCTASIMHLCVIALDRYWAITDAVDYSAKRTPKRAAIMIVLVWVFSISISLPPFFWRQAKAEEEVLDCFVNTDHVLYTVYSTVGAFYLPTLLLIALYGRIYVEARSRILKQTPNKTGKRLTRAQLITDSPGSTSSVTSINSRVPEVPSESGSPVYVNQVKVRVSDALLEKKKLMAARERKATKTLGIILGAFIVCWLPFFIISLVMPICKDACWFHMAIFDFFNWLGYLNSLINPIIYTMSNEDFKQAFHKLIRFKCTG
Serotonin 3 receptor (5HT3) (Mus musculus), sequence (P23979 whole entry, looked up): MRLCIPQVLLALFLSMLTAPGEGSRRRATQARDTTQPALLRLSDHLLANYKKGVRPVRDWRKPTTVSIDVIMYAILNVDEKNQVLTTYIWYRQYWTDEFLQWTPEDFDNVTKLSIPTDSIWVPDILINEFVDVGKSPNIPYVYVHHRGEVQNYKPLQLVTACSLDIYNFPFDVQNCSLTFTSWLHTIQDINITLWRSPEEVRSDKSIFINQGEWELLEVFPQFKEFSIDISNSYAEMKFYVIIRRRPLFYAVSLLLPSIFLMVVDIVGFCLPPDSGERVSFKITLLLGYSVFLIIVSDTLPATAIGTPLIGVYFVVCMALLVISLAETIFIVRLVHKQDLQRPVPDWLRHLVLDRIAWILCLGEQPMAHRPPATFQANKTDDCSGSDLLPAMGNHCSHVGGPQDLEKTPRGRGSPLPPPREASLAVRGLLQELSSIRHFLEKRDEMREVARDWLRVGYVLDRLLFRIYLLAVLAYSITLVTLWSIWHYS
Serotonin 3 receptor (5HT3) (Mus musculus), sequence (Q9JHJ5 whole entry, looked up): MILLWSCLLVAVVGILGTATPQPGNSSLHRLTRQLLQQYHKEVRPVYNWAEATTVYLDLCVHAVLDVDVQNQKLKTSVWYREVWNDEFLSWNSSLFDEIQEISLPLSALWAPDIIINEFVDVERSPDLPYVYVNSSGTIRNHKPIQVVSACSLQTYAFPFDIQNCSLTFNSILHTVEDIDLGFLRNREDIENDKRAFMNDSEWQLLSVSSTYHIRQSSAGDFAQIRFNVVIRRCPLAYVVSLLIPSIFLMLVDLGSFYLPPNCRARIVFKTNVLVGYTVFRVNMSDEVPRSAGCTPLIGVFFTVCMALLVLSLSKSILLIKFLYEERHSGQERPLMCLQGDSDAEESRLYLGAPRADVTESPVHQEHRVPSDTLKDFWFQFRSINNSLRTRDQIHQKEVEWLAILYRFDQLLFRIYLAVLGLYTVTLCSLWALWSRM

| Compound | Inhibition (Rattus norvegicus [1]) [ng/mL] | Inhibition (Rattus norvegicus [2]) [ng/mL] | Inhibition (Rattus norvegicus [3]) [ng/mL] | pKD [4] | pKD [5] | pKD [6] | pKD [7] | pKD [8] | pKD [9] | pKD [10] | pKD [11] | pKD [12] |
| --- | --- | --- | --- | --- | --- | --- | --- | --- | --- | --- | --- | --- |
| CN1CC[C@@H]2CN3CCc4cccc(c43)[C@@H]2C1 (stereo in doubt; 8) [listing 1 of 2 here] | 95.1 | 38.5 | 165.8 | – | – | – | – | – | – | – | – | – |
| CN1CC[C@@H]2CN3CCc4cccc(c43)[C@@H]2C1 (stereo in doubt; 8) [listing 2 of 2 here] | – | – | – | < 5 | 4.7 | 7.8 | < 5 | 6.2 | 4.6 | 6.1 | 6.5 | 5.6 |
| CN1CC[C@@H]2CN3CCc4cccc(c43)[C@@H]2C1 (stereo in doubt; 9) | – | – | – | < 5 | – | – | < 5 | – | – | < 5 | 6 | 6 |
| Cc1nc2sccn2c(=O)c1CCN1CCC(=C(c2ccc(F)cc2)c2ccc(F)cc2)CC1 [RITANSERIN] | 95.4 | 37.2 | 204.3 | – | – | – | – | – | – | – | – | – |
